Source: ChEMBL document CHEMBL5055637, “Novel C-3-(N-alkyl-aryl)-aminomethyl rifamycin SV derivatives exhibit activity against rifampicin-resistant Mycobacterium tuberculosis RpoBS522L strain and display a different binding mode at the RNAP β-subunit site compared to rifampicin” (2021)
≈ marks a conversion by molar mass, not a printed value.

Assays:
[1] = tested on: Mycobacterium tuberculosis; assay: Antitubercular activity against wild type Mycobacterium tuberculosis HN878 assessed as bacterial growth inhibition measured after 5 days by serial dilution method; assay type: functional; conditions: HN878, 120 h, time 5 day
Summary of the method: (§1)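 Strains grown in Middlebrook 7H9 with OADC supplement and 0.05% w/v Tween 80. Compounds tested as 10-point 2-fold serial dilutions. Growth read as OD590 after 5 days in 7H9-OADC-Tw. Levenberg-Marquardt curve fitting gave MIC90, the concentration inhibiting growth by 90% relative to controls. Run in triplicate.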

[2] = tested on: Mycobacterium tuberculosis; assay: Antitubercular activity against wild type Mycobacterium tuberculosis H37Rv ATCC 25618 assessed as bacterial growth inhibition measured after 5 days by serial dilution method; assay type: functional; conditions: H37Rv ATCC 25618, 120 h, time 5 day; summary of the method: as §1

CO[C@H]1/C=C/O[C@@]2(C)Oc3c(C)c(O)c4c(O)c(c(CN5CCN(CCO)CC5)c(O)c4c3C2=O)NC(=O)/C(C)=C\C=C\[C@H](C)[C@H](O)[C@@H](C)[C@@H](O)[C@@H](C)[C@H](OC(C)=O)[C@@H]1C
MIC90 [1]: 0.07 µM (≈ 0.0588 µg/mL)
MIC90 [2]: 0.034 µM (≈ 0.0286 µg/mL)

CO[C@H]1/C=C/O[C@@]2(C)Oc3c(C)c(O)c4c(O)c(c(CNCc5ccc(S(C)(=O)=O)cc5)c(O)c4c3C2=O)NC(=O)/C(C)=C\C=C\[C@H](C)[C@H](O)[C@@H](C)[C@@H](O)[C@@H](C)[C@H](OC(C)=O)[C@@H]1C
MIC90 [1]: 0.096 µM (≈ 0.0859 µg/mL)
MIC90 [2]: 0.039 µM (≈ 0.0349 µg/mL)

CO[C@H]1/C=C/O[C@@]2(C)Oc3c(C)c(O)c4c(O)c(c(CNCc5ccncc5)c(O)c4c3C2=O)NC(=O)/C(C)=C\C=C\[C@H](C)[C@H](O)[C@@H](C)[C@@H](O)[C@@H](C)[C@H](OC(C)=O)[C@@H]1C
MIC90 [1]: 0.31 µM (≈ 0.254 µg/mL)
MIC90 [2]: 0.075 µM (≈ 0.0613 µg/mL)

CO[C@H]1/C=C/O[C@@]2(C)Oc3c(C)c(O)c4c(O)c(c(CNCc5ccccc5)c(O)c4c3C2=O)NC(=O)/C(C)=C\C=C\[C@H](C)[C@H](O)[C@@H](C)[C@@H](O)[C@@H](C)[C@H](OC(C)=O)[C@@H]1C
MIC90 [2]: 0.097 µM (≈ 0.0792 µg/mL)

CO[C@H]1/C=C/O[C@@]2(C)Oc3c(C)c(O)c4c(O)c(c(CNCc5cccs5)c(O)c4c3C2=O)NC(=O)/C(C)=C\C=C\[C@H](C)[C@H](O)[C@@H](C)[C@@H](O)[C@@H](C)[C@H](OC(C)=O)[C@@H]1C
MIC90 [1]: 0.2 µM (≈ 0.165 µg/mL)
MIC90 [2]: 0.082 µM (≈ 0.0675 µg/mL)

CO[C@H]1/C=C/O[C@@]2(C)Oc3c(C)c(O)c4c(O)c(c(CNCc5ccco5)c(O)c4c3C2=O)NC(=O)/C(C)=C\C=C\[C@H](C)[C@H](O)[C@@H](C)[C@@H](O)[C@@H](C)[C@H](OC(C)=O)[C@@H]1C
MIC90 [1]: 0.45 µM (≈ 0.363 µg/mL)
MIC90 [2]: 0.09 µM (≈ 0.0726 µg/mL)

COC(=O)c1ccc(CNCc2c3c(O)c4c(O)c(C)c5c(c4c2O)C(=O)[C@@](C)(O/C=C/[C@H](OC)[C@@H](C)[C@@H](OC(C)=O)[C@H](C)[C@H](O)[C@H](C)[C@@H](O)[C@@H](C)/C=C/C=C(/C)C(=O)N3)O5)cc1
MIC90 [1]: 0.53 µM (≈ 0.464 µg/mL)
MIC90 [2]: 0.12 µM (≈ 0.105 µg/mL)

CO[C@H]1/C=C/O[C@@]2(C)Oc3c(C)c(O)c4c(O)c(c(CNCCc5c[nH]c6ccccc56)c(O)c4c3C2=O)NC(=O)/C(C)=C\C=C\[C@H](C)[C@H](O)[C@@H](C)[C@@H](O)[C@@H](C)[C@H](OC(C)=O)[C@@H]1C
MIC90 [1]: 0.39 µM (≈ 0.339 µg/mL)
MIC90 [2]: 0.039 µM (≈ 0.0339 µg/mL)

CO[C@H]1/C=C/O[C@@]2(C)Oc3c(C)c(O)c4c(O)c(c(CNCCc5ccc(O)cc5)c(O)c4c3C2=O)NC(=O)/C(C)=C\C=C\[C@H](C)[C@H](O)[C@@H](C)[C@@H](O)[C@@H](C)[C@H](OC(C)=O)[C@@H]1C
MIC90 [1]: 0.22 µM (≈ 0.186 µg/mL)
MIC90 [2]: 0.066 µM (≈ 0.0559 µg/mL)

NNC(=O)c1ccncc1 [ISONIAZID]
MIC90 [1]: 0.29 µM (≈ 0.0398 µg/mL)
MIC90 [2]: 0.28 µM (≈ 0.0384 µg/mL)

CO[C@H]1/C=C/O[C@@]2(C)Oc3c(C)c(O)c4c(O)c(c(/C=N/N5CCN(C)CC5)c(O)c4c3C2=O)NC(=O)/C(C)=C\C=C\[C@H](C)[C@H](O)[C@@H](C)[C@@H](O)[C@@H](C)[C@H](OC(C)=O)[C@@H]1C [RIFAMPIN]
MIC90 [1]: 0.02 µM (≈ 0.0165 µg/mL)
MIC90 [2]: 0.0045 µM (≈ 0.0037 µg/mL)
